Assay results as given in ChEMBL document CHEMBL1157010, “Synthesis and in vivo evaluation of 3,4-disubstituted gababutins” (Bioorg Med Chem Lett, 2010).
Calls of active or inactive are those of the source. The rule behind the calls is not given here.

Key:
[1] = Displacement of [3H]gabapentin from Voltage-dependent calcium channel subunit alpha-2/delta in pig cerebral cortex by scintillation counting; type: tissue-based, Sus scrofa
[2] = Lipophilicity, log D at pH 7.4; type: physicochemical; conditions: buffer
[3] = Tmax in rat; type: ADME, organism-based; conditions: in vivo
[4] = Bioavailability in rat; type: ADME, organism-based; conditions: in vivo
[5] = Clearance in rat; type: ADME, organism-based; conditions: in vivo
[6] = test system: Rattus norvegicus; test: Anxiolytic activity in po dosed rat water lick conflict model of anxiety assessed as increase in number of shocks received; type: functional
How it was run: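 Rat drinking-conflict model with oral dosing across a range of doses. The read-out was the mean number of shock episodes received per rat over 10 min, where a greater number of shocks indicates reduced anxiety. The minimum effective dose was determined, with significance tested against vehicle (P <0.05).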

[7] = test system: Rattus norvegicus; test: Sedative activity in rat at > 100 mg/kg, po; type: organism-based; parameters: dose 100 mg/kg, route oral; conditions: in vivo
[8] = Elimination half life in rat; type: ADME, organism-based; conditions: in vivo, read-out: beta t1/2 (converted)
[9] = test system: Rattus norvegicus; test: Antiinflammatory activity against carrageenan-induced thermal hyperalgesia in rat assessed as paw withdrawal from heat at 30 mg/kg, po after 2 hrs; type: functional, organism-based; parameters: dose 30 mg/kg
How it was run: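 Rats received intraplantar carrageenan in the paw, and inflammation and hyperalgesia developed within 2 h. At that point the compound was given orally. Reversal of thermal hyperalgesia was read as time to paw withdrawal. Significance was tested against vehicle (P <0.05, P <0.01).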

[10] = test system: Rattus norvegicus; test: Sedative activity in rat water lick conflict model of anxiety at 100 mg/kg, po; type: organism-based; parameters: dose 100 mg/kg, route oral; conditions: in vivo

Structure (SMILES): CCC[C@H]1CC(CN)(CC(=O)O)C[C@@H]1C (mixture of isomers)
- IC50 [1]: 21 nM

Structure (SMILES): C[C@@H]1CC[C@@](CN)(CC(=O)O)C1
- IC50 [1]: 71 nM

Structure (SMILES): C[C@@H]1C[C@](CN)(CC(=O)O)C[C@@H]1C
- IC50 [1]: 153 nM

Structure (SMILES): C[C@@H]1C[C@@](CN)(CC(=O)O)C[C@@H]1C
- IC50 [1]: 107 nM

Structure (SMILES): C[C@@H]1CC[C@](CN)(CC(=O)O)C1
- IC50 [1]: 30 nM

Structure (SMILES): CC[C@@H]1C[C@](CN)(CC(=O)O)C[C@@H]1CC
- IC50 [1]: 4200 nM

Structure (SMILES): C[C@H]1CC(CN)(CC(=O)O)C[C@@H]1C (relative stereo) [ATAGABALIN]
- logD [2]: -1
- IC50 [1]: 22 nM
- Tmax [3]: 1.2 h
- bioavailability [4]: 87%
- clearance [5]: 4 mL/min/kg
- Activity [6]: Dose-dependent effect
- minimal effective dose ([6]; read-out: MED): 10 mg/kg
- Activity [7]: Toxic
- half-life [8]: 2.4 h
- Activity [9]: Active
- Activity [10]: Toxic

Structure (SMILES): CC[C@H]1CC(CN)(CC(=O)O)C[C@@H]1CC (racemic)
- IC50 [1]: 1100 nM

Structure (SMILES): C[C@@H]1CC(CN)(CC(=O)O)C[C@H]1C
- IC50 [1]: 882 nM
